Test results from the EternaBench riboswitch data.

System: MS2 coat protein
Assay: apparent Kd, MS2 coat protein; higher = weaker binding; RNA-MaP array; FMN 200 µM where present
How it was run: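 The apparent Kd comes from binding curves fitted cluster by cluster, filtered, and summarised as a median. Those curves followed SNAP-549-labelled MS2 coat protein from 0.7 or 1.5 nM, doubling to 3 µM, on Illumina sequencing-chip clusters where stalled E. coli RNA polymerase had transcribed the designs, without and then with constant ligand. The buffer was 100 mM Tris-HCl pH 7.5, 80 mM KCl, 4 mM MgCl2, BSA, DTT, yeast tRNA and Tween-20, and green signal was normalised to red-channel RNA signal and control-cluster median Fmax.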

[1] = designed as: OFF switch for flavin mononucleotide, no ligand
[2] = ligand present: flavin mononucleotide, designed as: OFF switch for flavin mononucleotide
[3] = designed as: ON switch for flavin mononucleotide, no ligand
[4] = ligand present: flavin mononucleotide, designed as: ON switch for flavin mononucleotide

Sequence | apparent Kd [1] [nM] | apparent Kd [2] [nM] | apparent Kd [3] [nM] | apparent Kd [4] [nM]
GUCAGCUUGUGAGGAUAUACAACACUGCUUCGGCAGUGUAUUAAGAUCACAUGAGGAUCACCCAUGUAGAAGGCACGAGCUGAU | 14 | 257 |  | 
CGUCUGUCAGGAUAUAGUUACGUAGACAUGAGGAUCACCCAUGUGACGUGGGACUAGUGACUAGAAGGGACGAACG | 22.3 | 52.5 |  | 
GGAGCACAUAAAUACAUGAGGAUCACCCAUGUCAAAAGACAUGAGGAUAUGGAUCGGAAAACGAUCUAGAAGGCAUGGUGCUCC |  |  | 533 | 20.9
UGUGCUAUGUAGAAGGCAGAUCUGAUUCAGAUCUGAGGAUAUACAUGAGGAUCACCCAUGUUAUGCACCAGCACGAGAGUGCAU | 17.7 | 91.8 |  | 
GUUUCACAUGAGGAUCACCCAUGUGAGGAUAUAGAUUUGUUAACCGUAGUUAAUAGAUCUAGAAGGCGCGUGAU | 60.7 | 66.1 |  | 
AGAAACUACGAGAAGGACAUAUAAUUCUUCAGAUACAUGAGGAUCACCCAUGUAGGAUAUCGUAGUUUCAGGAUCGUGAGAUCA | 5.95 | 10.3 |  | 
AGUUAUUCAGGAUAUGGUGUGUUAUACAUGAGGAUCACCCAUGUGGGUCCUGGUUAGGCCUCAGAAGGGAAUGUUA | 703 | 534 |  | 
AUUUUAAUGUCAGGAUAUAUUAGUUUAUAUAUAGUAGAAGGGAUAAUUAUACUCAUGUACAUGAGGAUCACCCAUGUUAAAUAA |  |  | 216 | 79.1
CUCCAUUCUGGAGGAUAUCAUAGUCGUUGACUAUGAGAAGGUUAGCUAUCUUACAUGAGGAUCACCCAUGUGAUCUACAUGGAG |  |  | 40.5 | 10.8
CAGAUCGAUGUGAGGAUAUCUGUGUUACCCUGUAAGGAGAAGGCACAUGAGGAUCACCCAUGUGAUUCGGUCCU | 40.4 | 36.3 |  | 
GUUUCGUGAGGAUAUGUGGCUUCGAUCGUGCGAAAAAGGCUACAGAAGGCACAUGAGGAUCACCCAUGUUCCUC | 119 | 568 |  | 
UCGGAGAAAGGAUAUACACCAAGGGUAUAGUAGGAUCCUGGACAUGAGGAUCACCCAUGUAGAAGGUUCACUGC | 60.1 | 31.1 |  | 
UUGGACGUCGUAGGAUAUGUAGGAUAUUCCCACAUGAGGAUCACCCAUGUUGACAUGGAAGAAGGACAGAAGGACGAUGUCCAU |  |  | 4.05 | 3.47
UAAAAGCUAGGAUAUACAUGAGGAUCACCCAUGUAAUCUCUCACUUACACGGAGGAUCGUAGAAGGAGCACAAA | 21.7 | 55.6 |  | 
AUCCACCGCACGGACACGUCGAGUCAGGAUAUACAUGAGGAUCACCCAUGUGAAGGCCGGCUCAUGUAGAAGGGACAGGCGUUG | 10.4 | 22.5 |  | 
GCUAGGAAUGUCAGGAUAUGCAGAACCUUGGUUCUGCAGAAGGGACAUGAGGAUCACCCAUGUGCUAACCUAGC | 29.6 | 113 |  | 
GCUAGAUUUGCAGGAUAUUGUAAUUUAUUAUUUCAAGAAGGGCAUUACAUGAGGAUCACCCAUGUCAUCCUAUGGUUUACUAGC | 9.57 | 23.1 |  | 
UACUCGUGUGAGAAGGGACGUAUCUCCAUGAGGGCAGGGCUAUUAGAGAAGUCAGGAUAUCACAUGAGGAUCACCCAUGUGACG | 8.26 | 10.8 |  | 
UCGGCGCGAGGAUAUGCGGUUUGUGCUUUGGGCCCUGGCGUACAUGAGGAUCACCCAUGUAGAAGGCGCGCCGC | 19.5 | 19.6 |  | 
UUCGCUAAGGUGUAGCGAGACUUGCAAGAAGGGUGAUGCACAUGAGGAUCACCCAUGUAAGCCUUACAGGAUAUUGCUUGCCGA |  |  | 600 | 220
AUCAGCUCGUCAGGAUAUACGUCACUGCGUCAGCAGUGUGGUAAGAUAACAUGAGGAUCACCCAUGUAGAAGGGACGAGCUGAU | 7.29 | 13.1 |  | 

Sequence | apparent Kd [1] [nM] | apparent Kd [2] [nM] | apparent Kd [3] [nM] | apparent Kd [4] [nM]
UGUCGGAGCAGAGGAUAUUACAUGAGGAUCACCCAUGUAUGAAACAAUAGCUGGAAACAGCAAUGUAAGAAGGCUGCUCCGACA | 5.94 | 11.3 |  | 
GGCGAACAGGCUAACAUGAGGAUCACCCAUGUGGACUCAUGGUAGGAUAUGCUGUAGAAACUACAGCAGAAGGGCCGGUGAGCC |  |  | 66.1 | 294
GUCGUGUGAGGAUAUGAUUUUUAGGCGGGAUUGCGACUGCUUCAGAAGGCACAUGAGGAUCACCCAUGUAUGAA | 11.3 | 38.8 |  | 
CCAUGCGGAUGAGGAUAUUCAUCCAUGAGGAUAGAAGAAGGCGUACAUGAGGAUCACCCAUGUAUACACAUGAGGAUCCCUUAC | 462 | 420 |  | 
GCCAUCGCAUGAGGAUAUGCUCCGGUUUCCGGAGCAGAAGGCAUGUAAUAAGACAUGAGGAUCACCCAUGUAGUUAAGAUGGCA |  |  | 7.11 | 5.55
AGAGCCUCGUGAGGAUAUACAUGAGGAUCACCCAUGUAAUAAAGUGAACGGAGGAAACUCCGAAUGUAGAAGGCACGAGGCUCA | 44.5 | 391 |  | 
AUGCUUCACACAGGAUAUACAUGAGGAUCACCCAUGUGUCCACCGUAGCUGACACGAGCUACGCUGUAGAAGGGUGUGAAGCAU | 19.3 | 52.8 |  | 
GUGGUUGUCGUAGGAUAUGUAGGAUAUUCCUACAUGAGGAUCACCCAUGUUCGCAUGGAAGAAUGACAGAAGGACGAUGACCAU |  |  | 330 | 82.6
CUAUAUAAUACCUCAUGUACAUGAGGAUCACCCAUGUUAACUAAGGAUAUAUUUAUAUUAAUAAAGUAGAAGGUAGUACUAUUU | 23.4 | 18.8 |  | 
AGAAACUACGAGAAGGACAUGUGGUCCUUCAGUUACAUGAGGAUCACCCAUGUAGGAUAUAAAAGUUUCAGGAUCGUGAGAUCA | 6.78 | 7.1 |  | 
GGUCCACAUGAGGAUCACCCAUGUUAGGAUAUCUCGCCCGAGUCCAUAUGGGCCGGGCAGAGAAGGAAUGUGAA | 21 | 22.6 |  | 
CUGUAGUGAGGAUAUUAUUUGCAAGCCCUAGACGGCGCGAAUGAGAAGGUACAUGAGGAUCACCCAUGUGGUUG | 126 | 297 |  | 
UUACUCAUGUAAGGAUAUGCAGCCGUUUCGGCUGCAGAAGGUACUAUAAUACAUGAGGAUCACCCAUGUCUUUUUAAUUUAGAU |  |  | 195 | 77
GUUGCUUUCCGAGGAUAUUCAGGGCGUGGAUAUACAUGAGGAUCACCCAUGUGGCGGAAGCCUAGGGAGAAGGCGGGCUGCUUC |  |  | 41.1 | 20.5
GGGUGGCGUAGAGGAUAUGUGGUACAUGAGGAUCACCCAUGUGCAUAUGAUGUUCGUGUUUAUGUAUAGAAGGCUACGUCGCUA |  |  | 12.5 | 12.3
UGUUGUAUUACAGGAUAUCUAUUGUUUUUUUUUAGAGAAGGGUAUUCACAUGAGGAUCACCCAUGUAUAUACGAGGAAGUUGUG |  |  | 60.7 | 71.3
GACUGCUGAGGAUAUACAUGAGGAUCACCCAUGUGCUUCAGCUACGAAAGUAGCAUUGGUAGAAGGUAGUAGUC | 12.4 | 22.4 |  | 
AGCUGUGGCAGAGGAUAUACUCCUAAAAUCCAUUGCAAAUAGCGAUGGACAUGAGGAUCACCCAUGUAGAAGGCUGUCUCAGCA | 57.2 | 649 |  | 
UGUUGUAUUACAGGAUAUCUAUUAGCUUUAUUUAGAGAAGGGUAUUCACAUGAGGAUCACCCAUGUAUAUACGAGGAAGUUGUG |  |  | 46.1 | 50.1
AGUCGGGAAUACUCGAAUGGUUAGCAGGAUAUCGACAUGAGGAUCACCCAUGUUGGGUUGAAUGUCGAGAAGGGCUCGGAAUGA | 198 | 193 |  | 
AUAAUGUGAGGAUAUACAUGAGGAUCACCCAUGUAAUUAAAUCGGAGAGCCACAUUUCGUAGAAGGUACAUUUA | 20.7 | 22.6 |  | 
